This is a sample that favours compounds with a hit; in the whole collection about 2.7% have one here.
OX1R antag-1: blocks the human orexin 1 receptor; 0.43% of 330,000 active; inhibition, % at 5 µM; CHO/OX1R cells, Fluo-8 calcium fluorescence, orexin A; O43613;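 active means inhibition above its plate's threshold, mean inhibition of all tested compounds on the plate plus 3 SD, cut at about 37% in these data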;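 further: 0% = orexin A challenge wells and 100% = SB-334867-A antagonist wells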
V1R ag counter: activates human V1a receptor in oxytocin agonist counter-screen | CHO-V1R cells, Fluo-8 calcium fluorescence, agonist mode; 0% DMSO, 100% 3 nM vasopressin | activation, % at 3 µM | 0.25% of 320,000 active | AID 2797;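 active means activation above the mean activation of all tested compounds plus 3 SD, per screening run, cut at about 20% in these data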;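 further: signal is peak over basal fluorescence ratio across a 100 second FLIPR read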
Target sequence (P37288 whole entry, looked up): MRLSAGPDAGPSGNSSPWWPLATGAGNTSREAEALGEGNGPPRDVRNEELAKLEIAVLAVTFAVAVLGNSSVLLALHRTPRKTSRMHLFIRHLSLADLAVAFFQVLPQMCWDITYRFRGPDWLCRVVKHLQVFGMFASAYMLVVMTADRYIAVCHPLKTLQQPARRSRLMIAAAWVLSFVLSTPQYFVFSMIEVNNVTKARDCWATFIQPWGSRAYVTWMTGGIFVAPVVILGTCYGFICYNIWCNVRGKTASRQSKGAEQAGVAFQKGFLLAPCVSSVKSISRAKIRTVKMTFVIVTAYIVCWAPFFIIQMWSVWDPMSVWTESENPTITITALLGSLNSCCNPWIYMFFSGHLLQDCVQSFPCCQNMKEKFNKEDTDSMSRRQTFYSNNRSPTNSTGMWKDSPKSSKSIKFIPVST
OXTR potentiator: potentiates the human oxytocin receptor response. CHO-OTR cells, Fluo-8 calcium fluorescence, potentiator mode; 0% = oxytocin EC15, 100% = EC100. 0.061% of 320,000 active. activation, % at 3 µM. P30559;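 active means activation above that plate's cutoff, the mean activation of tested compounds plus 3 SD, cut at about 6.6% in these data, passing the limit was not always enough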;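 further: 100% uses oxytocin at 75 nM as the full agonist control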
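Measured by – Fluo-8 calcium dye fluorescence · Test system – human OTR in CHO cells · Dosing – one concentration, 3.0 µM compound · Controls – EC15 oxytocin alone as 0%, 75 nM oxytocin as 100% · Evaluation – normalized max/min fluorescence ratio, % activation · Timing – 6 min pre-incubation, 100 s read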
OXTR agonist: activates the human oxytocin receptor; CHO-OTR cells, Fluo-8 calcium fluorescence; normalized: DMSO 0%, oxytocin 100%; 0.32% of 320,000 active; P30559; activation, % at 3 µM;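 active means activation above the mean of all tested compounds plus 3 SD, cutoff set per screening run, cut at about 20% in these data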;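 further: peak over basal fluorescence ratio from a 100 s FLIPR kinetic read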
CHO parental Ca: counter-screen for OX1R antagonists: effect in parental CHO cells; parental CHO-K1, ATP-induced calcium, Fluo-8 fluorescence; inhibition, % at 5.6 µM; 0.63% of 330,000 active; AID 463079;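 active means inhibition above that plate's mean sample inhibition plus 3 SD, cut at about 26% in these data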;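 further: 0% = ATP-challenged DMSO wells and 100% = DMSO wells without ATP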
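Assay system: untransfected parental CHO cell line. Also added: ATP agonist challenge. Dosing: one dose, 5.6 µM nominal. Measured by: Fluo-8 fluorescence. Read-out: % inhibition. Benchmarks: ATP wells versus no-ATP DMSO wells. Repeats: no replicates.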
OX1R antag-2: OX1R (human) antagonism; O43613; OX1R-expressing cells, FRET antagonist read-out; inhibition, % at 6.6 µM; 1.8% of 330,000 active; AID 485270; in the data active means inhibition mostly above about 38%, no sharp cut-off; inactive means mostly below about 40%;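 further: 0% = agonist challenge alone and 100% = reference antagonist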
Starred values were filed as active, the others as inactive; . = not tested or not shown; ! = a repeat was not active.

SMILES	OX1R antag-1	V1R ag counter	OXTR potentiator	OXTR agonist	CHO parental Ca	OX1R antag-2
CC12CCC(=O)N1C(C(=O)N1CCN(c3ccc(C(F)(F)F)cc3[N+](=O)[O-])CC1)CS2 (stereo unspecified)	-10.4	2.3	-8.2	1.7	-2.1	11.1
FC(F)(F)c1ccccc1/C=N/n1c(COc2ccccc2)n[nH]c1=S	-16.1	1.1	-11.8	-2.8	1.2	-6.4
NC(=O)C1CCN(C(=O)CCSCc2ccc(Cl)c(Cl)c2)CC1	-1.6	0.7	-9.5	0.6	-11.2	11.8
N#C/C(=C\c1cccc2ccccc12)c1nn(-c2ccccc2)c(N)c1C#N	-17.1	0.2	-5.8	0.8	-14.9	13.2
S=C(NCc1ccc(Cl)cc1Cl)NC1CCCCC1	8.0	4.7	-4.6	2.5	27.8*	10.9
C=CCOn1c(=O)c(-c2ccc(OCC)cc2)[n+]([O-])c2ccccc21	-16.1	-0.5	-4.2	-1.3	-11.6	23.9
O=C(N/N=C/c1ccccc1O)c1ccc2c(c1)OCO2	-13.1	1.6	-7.1	0.9	-3.1	4.3
CC(C)(C)c1ccc(OCC(=O)Nc2ccncc2)c(Br)c1	-19.4	7.9	-16.9	6.0	46.6*	35.3
Cc1cc(NC(=O)CCC(=O)N(Cc2ccco2)C(C(=O)NC2CCCCC2)c2ccccc2)no1 (stereo unspecified)	-18.4	-0.6	-4.0	-2.5	-20.9	52.7*
COC(=O)c1ccccc1NC(=O)CSc1nc(C)cc(C)n1	-15.8	1.6	-3.5	-0.2	-6.6	6.5
O=C1C(Cl)=C(N2CCN(c3ccccc3[N+](=O)[O-])CC2)C(=O)c2ccccc21	-12.3	0.6	-7.2	-0.1	-15.4	54.9*
O=C(NC1CCN(Cc2ccccc2)CC1)C1CCCN(S(=O)(=O)c2cccc3nonc23)C1 (stereo unspecified)	-19.2	1.3	2.0	2.2	-18.7	70.1*
CCCNC(=O)c1ccc2c(c1)S(=O)(=O)c1ccccc1C2=O	-25.4	0.1	1.6	-0.2	-13.2	74.1*
COc1ccc2cc3[n+](cc2c1OC)CCc1cc2c(cc1-3)OCO2	-2.1	0.2	0.9	-0.3	-9.3	55.0*!
C=CCN1C(=O)C(O)(CC(=O)c2ccccc2)c2ccccc21 (stereo unspecified)	-22.1	0.7	-2.0	0.3	-2.2	7.2
O=C(Nc1cccc(O)c1)c1noc2c1CCc1ccccc1-2	40.3	1.5	-8.2	2.8	-15.0	36.6*
CCC(CC)C(=O)Nc1cccc(C(=O)Nc2ccc(S(N)(=O)=O)cc2)c1	-9.2	1.1	-1.8	0.1	-4.5	19.3
O=C(Nc1ccc(Br)cc1)c1cccc(S(=O)(=O)Nc2cnc3ccccc3c2)c1	4.9	7.8	-10.5	6.3	42.1*	54.4
Cc1ccc2cccc(NC(=S)NC(=O)c3ccn(C)n3)c2n1	0.4	-1.1	-5.8	-2.1	-42.5	65.4*
CCCn1c(O)c(N=NC(=O)c2ccco2)c2ccccc21	-42.9	2.5	-10.4	0.7	-27.3	35.7
COc1ccc(CCNC(=O)COC(=O)c2cc(=O)[nH]c3ccccc23)cc1	-12.1	0.7	-0.7	0.1	-8.5	9.6
O=C1c2cc(S(=O)(=O)NCCCO)ccc2-c2ccc(S(=O)(=O)NCCCO)cc21	0.6	0.8	1.4	0.3	3.5	53.6*
COc1cc(NC(=O)Cn2c([N+](=O)[O-])cnc2C)c(OC)cc1Cl	-10.0	1.4	-2.7	0.0	2.4	-4.5
CCn1cc(C(=O)NCCC(=O)NCCCO)c(=O)c2cc3c(cc21)OCO3	8.4	1.2	1.1	1.8	-6.9	6.7
Cc1ccc(S(=O)(=O)N2CCN(C)CC2)c2nsnc12	8.7	0.6	-3.9	0.1	0.4	50.3*
SMILES	OX1R antag-1	V1R ag counter	OXTR potentiator	OXTR agonist	CHO parental Ca	OX1R antag-2
CC[C@]12c3[nH]c4cc(-c5ccco5)ccc4c3CCN1C(=O)[C@@H](CC(=O)NCc1cccc(C(F)(F)F)c1)C[C@@H]2C(=O)N1CCN(C(=O)c2ccco2)CC1	18.4	.	.	.	-19.8	15.9
CNc1ccccc1C(C)(C)c1cc(-c2cccc(Br)c2)no1	33.5	-0.3	-11.3	-1.5	45.2*	20.4
O=C(O)c1cccc(NS(=O)(=O)c2ccc(C3CCCCC3)cc2)c1	4.5	2.3	-2.8	1.2	-7.9	6.9
CCN1C(=O)c2c(C)nc3ccccc3c2C1=O	-20.3	-0.3	-1.0	-1.3	-14.4	39.2*
C/C(Cl)=C/Cn1c(N2CCCC2)nc2c1c(=O)[nH]c(=O)n2C	-16.0	-0.1	-0.8	-0.2	-7.3	3.4
CCN1CCN(c2cc(N3CCN(C(=O)c4ccco4)CC3)c3c4c(onc24)-c2ccccc2C3=O)CC1	-26.3	0.0	0.7	0.5	-20.2	69.0*
Cc1nnsc1SCCNC(=O)Nc1ccc(Cl)cc1	36.5*	7.6	-14.4	6.3	40.5*	18.9
CC1(C)C(=O)Nc2ccccc2N1C(=O)COC(=O)c1ccc([N+](=O)[O-])o1	6.5	1.1	-1.7	0.6	-9.7	25.8
C=C(C)CN1CCN(c2ccc(N3C(=O)CCCC3=O)cc2[N+](=O)[O-])CC1	-16.0	1.8	-4.9	1.6	1.5	15.6
Cc1ccc(S(=O)(=O)N/N=C2/CCCCC2C2CCCCC2)cc1[N+](=O)[O-] (stereo unspecified)	-15.4	-0.3	2.8	0.6	-6.7	12.8
CC(=O)c1ccc(OCC(=O)c2cc(C)n(-c3ccc4c(c3)OCO4)c2C)cc1	19.1	5.4	-6.3	11.3	52.6*	32.1
O=C(Nc1ccccc1)C1CCCN1S(=O)(=O)c1ccc(Br)cc1 (stereo unspecified)	16.5	2.3	-6.6	-0.9	-11.9	64.0*
Cn1c(=O)[nH]c(NCCc2ccc(O)cc2)c([N+](=O)[O-])c1=O	-2.7	1.6	-10.1	-0.4	6.0	18.3
CCc1ccc(S(=O)(=O)/N=C2\C=C(Nc3cccc(C(=O)O)c3)C(=O)c3ccccc32)cc1	-12.7	0.8	-3.7	-0.9	-7.1	45.6*
CC(=O)c1cc(F)c(N2CCN(C(=O)Cc3ccccc3)CC2)cc1C	58.5*	11.0	-17.2	13.6	36.3	69.7
CC1=C(C)/C(=N\OS(=O)(=O)c2ccc(C)cc2)C=CC1=O	57.5*	1.9	-10.3	9.2	67.5*	81.6*
CC(=O)Nc1ccc(S(=O)(=O)NNC(=O)COc2ccc(Cl)cc2Cl)cc1	3.1	0.2	-3.1	-0.3	-13.3	18.2
Cc1nnc(N2C(=O)c3cccc4cccc(c34)C2=O)s1	-5.2	-0.4	2.1	-1.3	9.0	59.2*
Cc1ccsc1/C=C/C1=Cc2c(sc(NC(=O)CSc3n[nH]c(N)n3)c2C#N)C(C)(C)C1	-13.8	5.4	-7.8	46.1*	-15.0	15.2

From PubChem BioAssay
